Screening results deposited in PubChem by several laboratories.
ADAM17 inh = inhibits human ADAM17; AID 720648; recombinant ADAM17, EDANS/DABCYL FRET peptide cleavage; P78536; inhibition, % at 6.95 µM; 370,000 tested, 0.83% active;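 active means inhibition above the mean of compounds lying between control limits plus 3 SD, set per campaign, cut at about 8.5% in these data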
ADAM10 inh = inhibits human ADAM10. recombinant ADAM10, EDANS/DABCYL FRET peptide cleavage, 3 h. inhibition, % at 7 µM. 370,000 tested, 0.62% active. AID 720582. O14672;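 active means inhibition above a per-campaign cutoff equal to the mean of compounds falling between control-based bounds plus 3 SD, cut at about 20% in these data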
NRP1-CendR mod = alters CendR peptide binding to human NRP-1; O14786; FAM-RPARPAR peptide binding to NRP-1, fluorescence polarization; inhibition, % at 25 µM; 360,000 tested, 0.85% active;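 active means inhibition or corrected inhibition above about 18%, plus a signal ratio from 0.5 to 1.5, limit read from the data, passing the limit was not always enough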
Target sequence (O14786 whole entry, looked up): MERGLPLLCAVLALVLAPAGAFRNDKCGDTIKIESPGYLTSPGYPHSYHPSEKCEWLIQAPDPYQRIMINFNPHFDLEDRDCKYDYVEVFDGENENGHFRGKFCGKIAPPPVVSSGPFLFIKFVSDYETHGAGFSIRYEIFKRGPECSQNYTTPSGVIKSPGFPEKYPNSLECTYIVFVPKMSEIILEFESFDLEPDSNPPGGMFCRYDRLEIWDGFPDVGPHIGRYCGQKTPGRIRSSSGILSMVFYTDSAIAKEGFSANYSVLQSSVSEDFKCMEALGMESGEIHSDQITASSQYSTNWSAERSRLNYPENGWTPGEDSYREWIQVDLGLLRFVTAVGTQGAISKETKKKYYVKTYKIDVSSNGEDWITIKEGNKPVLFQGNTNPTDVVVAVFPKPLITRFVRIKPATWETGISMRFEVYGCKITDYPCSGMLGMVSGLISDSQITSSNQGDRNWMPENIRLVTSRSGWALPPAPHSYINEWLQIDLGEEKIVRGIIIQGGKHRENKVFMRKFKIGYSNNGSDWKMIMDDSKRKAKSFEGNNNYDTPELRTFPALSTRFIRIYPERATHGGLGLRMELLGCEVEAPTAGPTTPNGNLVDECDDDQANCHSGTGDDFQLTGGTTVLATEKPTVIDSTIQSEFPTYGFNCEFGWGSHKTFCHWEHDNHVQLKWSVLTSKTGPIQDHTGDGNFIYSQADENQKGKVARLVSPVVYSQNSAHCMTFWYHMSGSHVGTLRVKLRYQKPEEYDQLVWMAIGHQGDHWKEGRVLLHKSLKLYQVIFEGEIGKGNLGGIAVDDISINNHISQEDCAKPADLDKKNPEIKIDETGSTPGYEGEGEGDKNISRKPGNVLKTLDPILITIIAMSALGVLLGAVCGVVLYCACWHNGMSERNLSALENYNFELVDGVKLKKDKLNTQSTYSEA
CaV13 ICDI inh = Disruptors of the CACNA1D IQ motif to Ca2+-dependent inactivation inhibitor domain association, primary screening, Förster resonance energy transfer in intact living …; HEK cells, CFP/YFP FRET ICDI-IQ, plate reader, 10 min; percent FRET-ratio fall versus neutral wells; inhibition, % at 12.3 µM; 340,000 tested, 0.098% active; AID 743397;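 active means mean replicate inhibition of at least 30% and at least 1% of replicates passing that level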
FAS TE block = FAS thioesterase (human) inhibition; P49327; recombinant FAS-TE, OMFH fluorogenic substrate, fluorescence endpoint; inhibition, % at 15 µM; 360,000 tested, 0.67% active; AID 602261;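 active means compounds whose normalised, plate-corrected inhibition of enzyme fluorescence in the single-dose primary screen is 50% or more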
Arr AP2 block = human beta-arrestin and AP2 interaction inhibition; FITC-arrestin peptide / GST-AP2 beads, flow cytometry; AP2 beta2 appendage carries R879A mutation; inhibition, % at 10 µM; 340,000 tested, 0.31% active;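 active means inhibition above a set limit, near 3 SD of compounds lacking own fluorescence, cut at about 54% in these data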
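system = GST-tagged AP2 beta2-adaptin appendage (R879A) on 4 µm glutathione beads | reagent = FITC-labelled arrestin peptide probe, 50 nM final | schedule = compound with beads 12 min RT, then probe 1 h RT | signal = HyperCyt-sampled flow cytometry, FL1 channel, ex 488/em 535 nm | read-out = percent response from loss of bead-bound FITC fluorescence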
ADAM10 confirm = confirmation of inhibitors of human ADAM10 | shares compounds with ADAM10 inh | ADAM10 QFRET peptide cleavage, EDANS fluorescence | inhibition, % at 6.95 µM | 2,100 tested, 1% active;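 active means inhibition above about 20% chosen separately for each screening run, limit read from the data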
ADAM17 ctr = inhibits human ADAM17 in ADAM10 exosite counter-screen; shares compounds with ADAM10 inh; ADAM17 QFRET peptide cleavage, EDANS fluorescence; inhibition, % at 6.95 µM; 2,100 tested, 0.5% active;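 active means mean triplicate inhibition above the solvent-only control wells' mean plus 3 SD, cut at about 12% in these data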
ADAM10 counter = inhibits human ADAM10 in ADAM17 exosite counter-screen; inhibition, % at 6.95 µM; shares compounds with ADAM17 inh; recombinant ADAM10, EDANS/DABCYL FRET peptide cleavage, 3 h; 2,900 tested, 47% active; AID 743256;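 active means mean inhibition over the triplicate runs exceeds the activity threshold set in the earlier primary screen, cut at about 20% in these data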
ADAM17 confirm = confirmation of inhibitors of human ADAM17. shares compounds with ADAM17 inh. recombinant ADAM17, EDANS/DABCYL QFRET peptide cleavage. inhibition, % at 6.95 µM. 2,900 tested, 65% active;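 active means mean inhibition across replicates above the hit cutoff set in the primary screen, cut at about 8.5% in these data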
Each line names hits and unclear results; the compound was inactive in the other large screens (follow-up assays come after a bar, where shown). Shown are actives, neighbours in structure and some others; about 2.9% of the full set was active somewhere.

O=C1NC[C@H](Cc2ccc(O)cc2)N(C[C@@H]2CCCN2C[C@H](Cc2ccccc2)N2C[C@H](Cc3ccccc3)N(CCc3ccccc3)C(=O)C2=O)C1=O	none (no result: Arr AP2 block)
O=C(COc1ccccc1Br)N1CCN(C(=O)c2cccs2)CC1	ADAM17 inh 8.8 | ADAM10 counter inactive | ADAM17 confirm 9.3
COc1cccc(N2CCN(C(=O)CCn3nnc4ccccc43)CC2)c1	none (no result: NRP1-CendR mod, CaV13 ICDI inh, FAS TE block, Arr AP2 block)
O=C(Cc1cc(C(F)(F)F)cc(C(F)(F)F)c1)Nc1c(-c2ccccc2)[nH][nH]c1=O	none (no result: FAS TE block, Arr AP2 block)
C#CCN(C(=O)c1cc(COc2cccc(C(F)(F)F)c2)on1)C1CCCCC1	ADAM17 inh 10.1, ADAM10 inh 23.6 | ADAM10 confirm inactive | ADAM17 ctr inactive | ADAM10 counter 54.6 | ADAM17 confirm 19.4
CCOC(=O)c1cccc(C2=CC(=O)C[C@H](c3ccc(Cl)cc3)C2)c1	none
Cc1cc(C(=O)COC(=O)CC2Sc3ccccc3NC2=O)c(C)n1-c1ccccc1 (centres undefined)	ADAM17 inh 17.8, ADAM10 inh 27.6 (no result: Arr AP2 block) | ADAM10 confirm inactive | ADAM17 ctr inactive | ADAM10 counter 20.8 | ADAM17 confirm 11.9
S=C(Nc1ccc(Cl)cc1)NC1CCCCC1	none
COc1ccc(C(=O)OCC(=O)c2c[nH]c3ccccc23)cc1OC	none
CCCCOCCCNC(=O)C[C@H]1C[C@@]2(C(=O)OC)C(=C[C@H](C(C)C)O[C@@H]2C2CC2)N(CCc2ccc(OC)c(OC)c2)C1=O	none (no result: NRP1-CendR mod, CaV13 ICDI inh, FAS TE block, Arr AP2 block)
CCOC(CNCc1cc(C)c2[nH]c3ccccc3c2c1C)OCC	none
COC(=O)C1=C(C)N(Cc2cccc(C(F)(F)F)c2)C(=NCc2ccc(C(F)(F)F)cc2)NC1c1cccc(F)c1 (centres undefined)	ADAM17 inh 9.4, ADAM10 inh 21 (no result: NRP1-CendR mod, FAS TE block, Arr AP2 block) | ADAM10 confirm inactive | ADAM17 ctr inactive | ADAM10 counter 22 | ADAM17 confirm 12
C#CCNC(=O)C[C@H]1C[C@@]2(C(=O)OC)C(=C[C@H](COCc3ccccc3)O[C@@H]2C)N(CCCCCCCC)C1=O	none (no result: NRP1-CendR mod, CaV13 ICDI inh, FAS TE block, Arr AP2 block)
Cc1ccc(Nc2nc(N)nc(CSc3nc4ccccc4s3)n2)cc1	ADAM17 inh 13, ADAM10 inh 29 | ADAM10 confirm inactive | ADAM17 ctr inactive | ADAM10 counter 43 | ADAM17 confirm 25
Cc1cccc(Cn2cc(CN3CC(N(C)CCCOC(=O)c4cc5ccccc5o4)CS3(=O)=O)nn2)c1 (centres undefined)	none (no result: NRP1-CendR mod, CaV13 ICDI inh, FAS TE block, Arr AP2 block)
CC1(C)CC(=O)C(C=Nc2ccc(Cl)cn2)=C(O)C1	none
COc1ccccc1/C(C)=N/Oc1cc(N)cc([N+](=O)[O-])c1	ADAM17 inh 14.9, ADAM10 inh 27.4 | ADAM10 confirm inactive | ADAM17 ctr inactive | ADAM10 counter inactive | ADAM17 confirm 9.8
CNC(=O)CCc1[nH]c2ccccc2c1Sc1ccccc1	ADAM17 inh 9.1, ADAM10 inh 19.8 | ADAM10 confirm inactive | ADAM17 ctr inactive | ADAM10 counter inactive | ADAM17 confirm inactive
O=C(Nc1ccc(C(F)(F)F)cc1)c1cc(S(=O)(=O)NCC2COc3ccccc3O2)ccc1F (centres undefined)	ADAM17 inh 12.6, ADAM10 inh 25.3, NRP1-CendR mod 82.4 | ADAM10 confirm inactive | ADAM17 ctr inactive | ADAM10 counter 50.6 | ADAM17 confirm 23.6
COc1ccc(OC)c(NC(=O)C2C3C=CC(C3)C2C(=O)NCc2ccccn2)c1 (centres undefined)	ADAM17 inh 9.6, ADAM10 inh 30.4 | ADAM10 confirm inactive | ADAM17 ctr inactive | ADAM10 counter inactive | ADAM17 confirm inactive
CN(C)S(=O)(=O)c1ccc(Cl)c(NC(=O)COC(=O)CCC2CCCCC2)c1	ADAM17 inh 12 | ADAM10 counter 32 | ADAM17 confirm 17
CCOC(=O)c1c(NC(=O)C2C3C=CC(C3)C2C(=O)O)sc2c1CC(C)CC2 (centres undefined)	none
COc1ccc(NC(=O)CN(c2ccc(OC)c(Cl)c2)S(=O)(=O)c2ccccc2)c(OC)c1	ADAM17 inh 14, ADAM10 inh 34 | ADAM10 confirm inactive | ADAM17 ctr inactive | ADAM10 counter 30 | ADAM17 confirm 17
CCN1C(=O)[C@@H]2[C@@H](c3ccc(-c4ccc(OC)cc4)cc3)N3CCCC[C@@]3(C(=O)OC)[C@@H]2C1=O	none
CCCCCc1c(-c2cccc(OC)c2)ncn1CCc1ccccc1OC	none (no result: Arr AP2 block)
O=C(Nc1cc(Cl)ccc1O)C1CC(c2c(F)cccc2Cl)=NO1 (centres undefined)	ADAM17 inh 9.6, ADAM10 inh 25.9 | ADAM10 confirm inactive | ADAM17 ctr inactive | ADAM10 counter inactive | ADAM17 confirm 11.7
Cc1ccc(S(=O)(=O)N(C)c2ccc(OCC(=O)Nc3nc4ccccc4s3)cc2)cc1	ADAM17 inh 18.5, ADAM10 inh 29.2, NRP1-CendR mod 25.3 (no result: CaV13 ICDI inh) | ADAM10 confirm inactive | ADAM17 ctr inactive | ADAM10 counter 23.3 | ADAM17 confirm 15.7
Cc1ccc(-c2cc(-c3ccccc3Cl)[nH]n2)c(O)c1	ADAM17 inh 9.5, ADAM10 inh 24.2 | ADAM10 confirm inactive | ADAM17 ctr inactive | ADAM10 counter inactive | ADAM17 confirm 9.1
COC(=O)[C@]12C[C@H](CC(=O)NCc3ccc(OC)c(OC)c3)C(=O)N(CCc3ccc(OC)c(OC)c3)C1=C[C@H](C1CCCC1)O[C@@H]2C	none (no result: NRP1-CendR mod, CaV13 ICDI inh, FAS TE block, Arr AP2 block)
C=CC[C@H](CC(=O)N(CCO)Cc1ccccc1)C(=O)N[C@H](COC(=O)[C@@H](CC=C)Cc1ccc(F)cc1)Cc1c[nH]c2ccccc12	ADAM17 inh 15, ADAM10 inh 27 | ADAM10 confirm inactive | ADAM17 ctr inactive | ADAM10 counter 41 | ADAM17 confirm 23
Cc1ccc(S(=O)(=O)Nc2nc(-c3ccccc3)cs2)cc1	none
CCn1c(Cn2nnc(-c3ccccc3)n2)nnc1SCc1ccc(Cl)c(Cl)c1	ADAM17 inh 9.1, ADAM10 inh 26 | ADAM10 confirm inactive | ADAM17 ctr inactive | ADAM10 counter 32 | ADAM17 confirm 18
O=C(Nc1ccc2ncccc2c1)c1cc(-c2ccc(Cl)cc2)nc2ccccc12	none (no result: NRP1-CendR mod, CaV13 ICDI inh, FAS TE block, Arr AP2 block)
O=C(Nc1ccccc1)c1cc(C2CCCCN2S(=O)(=O)Cc2cccc(C(F)(F)F)c2)on1 (centres undefined)	ADAM17 inh 17, ADAM10 inh 30 (no result: Arr AP2 block) | ADAM10 confirm inactive | ADAM17 ctr inactive | ADAM10 counter 26 | ADAM17 confirm 11
O=C(COc1ccccc1)N1CCN(C(=O)c2cccs2)CC1	none
Cc1ccc(N(CC(O)CON=C2c3ccccc3-c3ccccc32)S(C)(=O)=O)cc1 (centres undefined)	ADAM17 inh 12, ADAM10 inh 22 | ADAM10 confirm inactive | ADAM17 ctr inactive | ADAM10 counter 22 | ADAM17 confirm 14
CN(C)S(=O)(=O)c1cccc(NC(=O)COC(=O)c2cn(-c3ccccc3)nc2-c2ccccc2)c1	ADAM17 inh 11, ADAM10 inh 29 | ADAM10 confirm inactive | ADAM17 ctr inactive | ADAM10 counter 31 | ADAM17 confirm 19
COC(=O)c1cc(NC(=O)CN(c2cccc(OC)c2)S(=O)(=O)c2ccccc2)ccc1Cl	ADAM17 inh 12, ADAM10 inh 24 | ADAM10 confirm inactive | ADAM17 ctr inactive | ADAM10 counter 34 | ADAM17 confirm 17
